Experiment [1] relates to Staphylococcus aureus. Nature of the experiment: Inhibition of protein synthesis in Staphylococcus aureus ATCC 29213 at 8 times MIC measured by liquid scintillation counter. Type of experiment: functional.
Experiment [2] has as its system Staphylococcus epidermidis. As to the kind of experiment: Antimicrobial activity against methicillin-resistant Staphylococcus epidermidis ATCC 700296 assessed as bacterial growth inhibitions by CLSI protocol based microdilution method. Type of experiment: functional.
Experiment [3] relates to Staphylococcus aureus. As to the kind of experiment: Antimicrobial activity against methicillin-resistant Staphylococcus aureus ATCC 700699 assessed as bacterial growth inhibitions by CLSI protocol based microdilution method. Type of experiment: functional. On the technique in general: Dilution methods test growth across graded concentrations, often in twofold steps.
Experiment [4] deals with Staphylococcus aureus. Nature of the experiment: Antimicrobial activity against methicillin-resistant Staphylococcus aureus ATCC 33592 assessed as bacterial growth inhibitions by CLSI protocol based microdilution method. The format is functional.
Experiment [5] has as its system Enterococcus faecalis. Nature of the experiment: Antibiofilm activity against Enterococcus faecalis ATCC 29212 assessed as inhibition of biofilm formation at 2 times MIC after 24 hrs by crystal violet staining based assay relative to control. Type of experiment: functional. More on the design: scale not given: the % may be the effect or the level left. The method in brief: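 Overnight culture brought to 0.5 McFarland in PBS, diluted 1:100 in CAMHB with 1% glucose. Inhibition: cells plus compound (in DMSO) at 2x, 1x, 0.5xMIC, 24 h at 35 °C, triplicate. Destruction: 24 h biofilm grown without drug, washed, fresh medium with compound, further 24 h. Then washed, dried, 0.1% crystal violet, solubilized in 33% acetic acid, OD 620 nm. Controls are DMSO-only and broth-only wells.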

Experiment [6] deals with Staphylococcus aureus. Nature of the experiment: Antimicrobial activity against antibiotic-resistant Staphylococcus aureus BM-2312 assessed as bacterial growth inhibitions by CLSI protocol based microdilution method. The format is functional.
Experiment [7] deals with Staphylococcus aureus. Nature of the experiment: Antimicrobial activity against methicillin-susceptible Staphylococcus aureus ATCC 25923 assessed as bacterial growth inhibitions by CLSI protocol based microdilution method. The format is functional.
A further experiment relates to Bacillus subtilis. Nature of the experiment: Antimicrobial activity against Bacillus subtilis ATCC 6623 assessed as bacterial growth inhibitions by CLSI protocol based microdilution method. The format is functional. In outline: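 Broth microdilution starting at 50 µg/ml with 2-fold serial dilutions; run in triplicate.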
Experiment [8] concerns Enterococcus faecium. Nature of the experiment: Antimicrobial activity against vancomycin-resistant Enterococcus faecium ATCC 700221 assessed as bacterial growth inhibitions by CLSI protocol based microdilution method. The format is functional.
Experiment [9] relates to Enterococcus faecalis. As to the kind of experiment: Antimicrobial activity against vancomycin-susceptible Enterococcus faecalis ATCC 29212 assessed as bacterial growth inhibitions by CLSI protocol based microdilution method.
Experiment [10] has as its system Staphylococcus aureus. Nature of the experiment: Antimicrobial activity against methicillin-resistant Staphylococcus aureus ATCC 33591 assessed as bacterial growth inhibitions by CLSI protocol based microdilution method. The format is functional.
Experiment [11] concerns Staphylococcus aureus. Nature of the experiment: Antibacterial activity against methicillin resistant Staphylococcus aureus ATCC 700699 persisters assessed as reduction in viability at 64 times MIC by colony counting method. The format is functional, organism-based. The method in brief:
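Stationary-phase S. aureus from overnight CAMHB culture (35 °C, 200 rpm), washed thrice in PBS, diluted to ~5 × 10^8 CFU/ml. Incubated with antibiotic at 35 °C, 200 rpm. Aliquots taken at set times, washed, serially diluted in PBS, drop-plated (6 × 6) on TSA with 5% sheep blood. Colonies counted after 18–20 h at 35 °C. Triplicates.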

The subject of experiment [12] is Staphylococcus aureus. As to the kind of experiment: Antimicrobial activity against methicillin-resistant Staphylococcus aureus clinical isolate 1088888 by CLSI-based broth microdilution assay. Type of experiment: functional.
In experiment [13] the test system is Staphylococcus aureus. Nature of the experiment: Antimicrobial activity against methicillin-sensitive Staphylococcus aureus clinical isolate 1088105 by CLSI-based broth microdilution assay. The format is functional.
For experiment [14], the system named is Staphylococcus aureus. As to the kind of experiment: Antimicrobial activity against methicillin-resistant Staphylococcus aureus clinical isolate 1088610 by CLSI-based broth microdilution assay. The format is functional.
Experiment [15] relates to Enterococcus faecium. As to the kind of experiment: Antimicrobial activity against vancomycin-resistant Enterococcus faecium clinical isolate 1091282 by CLSI-based broth microdilution assay. Type of experiment: functional.
The subject of experiment [16] is Staphylococcus aureus. As to the kind of experiment: Antimicrobial activity against methicillin-sensitive Staphylococcus aureus clinical isolate 1088626 by CLSI-based broth microdilution assay. Type of experiment: functional.
In experiment [17] the test system is Enterococcus faecium. Nature of the experiment: Antimicrobial activity against vancomycin-resistant Enterococcus faecium clinical isolate 1088925 by CLSI-based broth microdilution assay. The format is functional.
Experiment [18] concerns Enterococcus faecium. As to the kind of experiment: Antimicrobial activity against vancomycin-resistant Enterococcus faecium clinical isolate 1100440 by CLSI-based broth microdilution assay. Type of experiment: functional.
Experiment [19] has as its system Enterococcus faecium. As to the kind of experiment: Antimicrobial activity against vancomycin-resistant Enterococcus faecium clinical isolate 1088051 by CLSI-based broth microdilution assay. Type of experiment: functional.
For experiment [20], the system named is Staphylococcus aureus. Nature of the experiment: Antimicrobial activity against methicillin-sensitive Staphylococcus aureus ATCC 29213 by CLSI-based broth microdilution assay. Type of experiment: functional.
For experiment [21], the system named is Enterococcus faecium. Nature of the experiment: Antimicrobial activity against vancomycin-resistant Enterococcus faecium clinical isolate 1088168 by CLSI-based broth microdilution assay. Type of experiment: functional.
The subject of experiment [22] is Enterococcus faecium. Nature of the experiment: Antimicrobial activity against vancomycin-resistant Enterococcus faecium clinical isolate 1091720 by CLSI-based broth microdilution assay. The format is functional.
Experiment [23] deals with Enterococcus faecium. As to the kind of experiment: Antimicrobial activity against vancomycin-resistant Enterococcus faecium clinical isolate 1088228 by CLSI-based broth microdilution assay. The format is functional.
In experiment [24] the test system is Enterococcus faecium. Nature of the experiment: Antimicrobial activity against vancomycin-resistant Enterococcus faecium clinical isolate 1089544 by CLSI-based broth microdilution assay. Type of experiment: functional.
For experiment [25], the system named is Enterococcus faecium. As to the kind of experiment: Antimicrobial activity against vancomycin-resistant Enterococcus faecium clinical isolate 1094112 by CLSI-based broth microdilution assay. Type of experiment: functional.
The subject of experiment [26] is Staphylococcus aureus. As to the kind of experiment: Antimicrobial activity against methicillin-resistant Staphylococcus aureus clinical isolate 1089106 by CLSI-based broth microdilution assay. The format is functional.
Experiment [27] has as its system Staphylococcus aureus. As to the kind of experiment: Antimicrobial activity against methicillin-resistant Staphylococcus aureus clinical isolate 1088064 by CLSI-based broth microdilution assay. The format is functional.
For experiment [28], the system named is Enterococcus faecium. As to the kind of experiment: Antimicrobial activity against vancomycin-resistant Enterococcus faecium clinical isolate 1091563 by CLSI-based broth microdilution assay. Type of experiment: functional.

Values after ≈ are worked out from the molar mass of the structure shown. Active and inactive are the calls of the source. A value given as a limit tells only on which side of the number the result lay.

As usually defined, the inhibition is the percentage by which the read-out fell short of the control. Compound `CC(=O)NC[C@H]1CN(c2ccc(N3CCOCC3)c(F)c2)C(=O)O1` yielded an inhibition in the experiment on Staphylococcus aureus [1] of 70.7%.
Usually MIC stands for the smallest concentration in the dilution series that meets the test's criterion for growth inhibition. As to `O=C(O)c1ccc(-n2cc(CNc3cc(Cl)c(F)c(Cl)c3F)c(-c3ccc(C(F)(F)F)cc3)n2)cc1`, the MIC (in experiment [2]; with Staphylococcus aureus [3]; in the experiment with Staphylococcus aureus [4]; in the experiment with Staphylococcus aureus [6]; in the experiment with Staphylococcus aureus [7]; in the experiment with Bacillus subtilis) was 0.78 µg/mL (≈ 1.44 µM) each time. For the same compound, the MIC in the experiment on Enterococcus faecium [8], with Enterococcus faecalis [9] and in the experiment on Staphylococcus aureus [10] was 0.78 µg/mL (≈ 1.44 µM) in each case. Moreover, the Activity in the experiment on Enterococcus faecalis [5] amounted to 80%.
Regarding GENTAMICIN, the result in the experiment on Staphylococcus aureus [11] was inactive.
`O=C(O)c1ccc(-n2cc(CNc3ccc(F)c(Cl)c3F)c(-c3ccc(C(F)(F)F)cc3)n2)cc1`: the MIC in [2] was determined as 1.56 µg/mL (≈ 3.07 µM); with Staphylococcus aureus [3] it was 1.56 µg/mL (≈ 3.07 µM); in the experiment with Staphylococcus aureus [4], 1.56 µg/mL (≈ 3.07 µM); with Staphylococcus aureus [6], 1.56 µg/mL (≈ 3.07 µM); in the experiment on Staphylococcus aureus [7] it was 1.56 µg/mL (≈ 3.07 µM); with Bacillus subtilis it was 0.78 µg/mL (≈ 1.54 µM). The minimal inhibitory concentration (MIC) in the experiment on Enterococcus faecium [8] was 1.56 µg/mL (≈ 3.07 µM); in the experiment on Enterococcus faecalis [9], 6.25 µg/mL (≈ 12.3 µM); in the experiment on Staphylococcus aureus [10], 1.56 µg/mL (≈ 3.07 µM).
For `Cc1onc(-c2ccccc2)c1C(=O)N[C@@H]1C(=O)N2[C@@H]1SC(C)(C)[C@@H]2C(=O)O` [OXACILLIN], the MIC was 1 µg/mL (≈ 2.49 µM) against Staphylococcus aureus [12]; 1 µg/mL (≈ 2.49 µM) against Staphylococcus aureus [13]; 0.5 µg/mL (≈ 1.25 µM) with Staphylococcus aureus [14]; above 32 µg/mL against Enterococcus faecium [15]; 0.5 µg/mL (≈ 1.25 µM) in the experiment with Staphylococcus aureus [16]; above 32 µg/mL with Enterococcus faecium [17]. The MIC was above 32 µg/mL against Enterococcus faecium [18]; above 32 µg/mL with Enterococcus faecium [19]; 1 µg/mL (≈ 2.49 µM) against Staphylococcus aureus [20]; above 32 µg/mL with Enterococcus faecium [21]; above 32 µg/mL in the experiment on Enterococcus faecium [22]; above 32 µg/mL in the experiment on Enterococcus faecium [23]. Also, the MIC against Enterococcus faecium [24] is above 32 µg/mL; in the experiment on Enterococcus faecium [25], above 32 µg/mL; with Staphylococcus aureus [26], 1 µg/mL (≈ 2.49 µM); with Staphylococcus aureus [27], 0.5 µg/mL (≈ 1.25 µM); against Enterococcus faecium [28] it was above 32 µg/mL.
